MT stabilize HCS = microtubule stabilization, imaging screen; HeLa tubulin immunostaining HCS, 24 h; share of cells brighter than vehicle mean+2SD; % tubulin-high responders, % at 10 µM; 200,000 compounds, 0.83% hits;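 active = plate Z-score above 3 for both tubulin-high and condensed-nucleus cell shares, with cell loss under 80%, at 10 µM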;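 note: anti alpha tubulin signal scored within the nucleus-defined area of each cell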
b-catenin transl = modulators of beta-catenin nuclear translocation; HeLa beta-catenin nuclear translocation, immunofluorescence imaging; nuclear translocation activity, % at 5 µM; 190,000 compounds, 0.3% hits;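 active = nuclear translocation activity above 50% at 5 µM, with a well cell count of 50 or more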;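 note: per-cell ratio of nuclear to cytoplasmic median beta-catenin stain intensity; plate controls were DMSO negative control for no effect and GSK-3 inhibitor IX positive control for full effect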
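Test system: human HeLa cells, endogenous beta-catenin. Times: 24 h compound exposure, 37°C. Measured by: beta-catenin immunofluorescence imaging with DAPI.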
APP transl inh = APP translation inhibition; SH-SY5Y APP 5'UTR-luciferase reporter, luminescence; inhibition, % at 2 µM; 190,000 compounds, 0.82% hits;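 active = inhibition above a set limit, derived from the sample mean plus 3 SD, cut at about 45% in these data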
IEC-6 tox = counter-screen for KLF5 inhibitors: cytotoxicity in IEC-6 cells | IEC-6 cytotoxicity, luminescence viability | inhibition, % at 5 µM | 290,000 compounds, 0.78% hits | AID 1825;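 note: 0% = plate median of test compound wells and 100% = cytotoxic reference compound wells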
BaF3 parental = parental Ba/F3 viability inhibition as JAK2V617F counter-screen | CellTiter-Glo ATP luminescence | inhibition, % at 5.6 µM | AID 1486 | 220,000 compounds, 1.1% hits;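 active = inhibition above a per-campaign cutoff, the mean inhibition of all tested compounds plus 3 SD, cut at about 27% in these data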;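 note: 0% = DMSO wells and 100% = JAK Inhibitor I control wells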
Ba/F3 V617F tox = lowers viability of Ba/F3 cells expressing EpoR and JAK2V617F; 220,000 compounds, 1.1% hits; ATP luminescence; inhibition, % at 5.6 µM; AID 1446;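 active = inhibition above the campaign mean plus 3 SD over all tested compounds, cut at about 24% in these data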;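 note: cytokine-independent growth of Ba/F3 cells driven by EpoR plus mutant JAK2; 0% = DMSO-treated cells and 100% = JAK inhibitor I control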
IEC-6 cytotox cf = confirmation of cytotoxic compounds in rat IEC-6 intestinal epithelial cells; shares compounds with IEC-6 tox; IEC-6 rat intestinal epithelial viability, luminescence; inhibition, % at 5 µM; 1,900 compounds, 63% hits; AID 1907;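 note: 0% = vehicle and 100% = reference cytotoxic drug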
Active calls of the source: *; nt = no result shown. Hits are enriched below; roughly 2.2% of the tested compounds scored in any of these assays. Cut-off read from the data, not from the text of the source, unless noted: active = inhibition above about 22%; inactive = the rest.

SMILES	MT stabilize HCS	b-catenin transl	APP transl inh	IEC-6 tox	BaF3 parental	Ba/F3 V617F tox	IEC-6 cytotox cf
COc1ccc(-c2nc(-c3ccccn3)ncc2S(C)(=O)=O)cc1	2.5	-4.4	11.1	2.3	11.1	0.9	nt
Cc1cccc[n+]1CCCCCCCCCC[n+]1ccccc1C	1.9	0.0	-1.0	0.0	15.6	3.1	nt
CCCNC(=O)c1ccccc1NC(=O)c1ccc2c(c1)NC(=O)C(C)S2 (centres undefined)	nt	nt	nt	41.5*	nt	nt	21.4
C/C(=N\NC(=O)c1ccccc1O)c1ccc(Br)s1	1.3	0.1	-24.0	-5.1	4.7	-0.2	nt
c1ccc(CN2CCC(Nc3nc(-c4cccnc4)nc4ccccc34)CC2)cc1	2.7	0.2	4.7	23.9*	8.6	2.7	19.4
O=C(c1ccc2c3c(cccc13)CC2)C1CCCN(Cc2ccncc2)C1 (centres undefined)	2.5	-0.5	3.7	-5.3	-0.9	-1.4	nt
CCOc1cc(NC(=O)c2cccs2)c(OCC)cc1NC(=O)CCC(=O)NCc1ccccn1	nt	1.3	nt	57.2*	64.1*	80.7*	12.1
COc1ccccc1N1CCN(c2ccc(-c3ccccc3)nn2)CC1	11.8	nt	89.6*	61.5*	74.4*	71.8*	58.9*
CCCCOc1ccc(CSC(CC(=O)O)C(=O)O)cc1 (centres undefined)	1.8	-2.9	1.2	-4.7	-0.8	-0.8	nt
CN(CC1CCCO1)S(=O)(=O)c1ccc(C(=O)Nc2nnc(-c3ccccc3)o2)cc1 (centres undefined)	nt	nt	nt	26.7*	nt	nt	6.3
Oc1ccc(-c2cnc(-c3ccc(O)cc3)nc2)cc1	nt	nt	nt	41.3*	nt	nt	13.5
Brc1ccc2ncnc(NCc3ccccc3)c2c1	3.4	2.7	8.9	11.9	9.6	0.9	nt
CCn1c(=O)c2c(nc(SCC(=O)N3CCC(C)CC3)n2C)n(C)c1=O	nt	nt	nt	-9.0	nt	nt	nt
O=C(Nc1ccc(N2CCCC2)cc1)c1ccc(Cl)cc1Cl	nt	nt	nt	0.5	nt	nt	nt
O=C(N/N=C/c1cc(Cl)ccc1O)c1cccnc1	nt	nt	nt	60.2*	nt	nt	29.1*
COc1ccc(NC(=O)N2CCCC2C(=O)Nc2ccc(C)cc2C)cc1 (centres undefined)	nt	nt	nt	-4.1	nt	nt	nt
COc1ccc(OC)c(/C=N/NC(=O)c2[nH]nc3c2CCc2ccccc2-3)c1	1.2	-0.4	5.5	-10.3	5.5	-2.0	nt
COc1ccc(Nc2nc(N)c(C(=O)c3ccc(OC)cc3)s2)cc1	nt	nt	nt	65.7*	nt	nt	49.7*
COc1ccc(-c2c(C#N)c(N)nc3c2CCc2ccccc2-3)cc1OC	34.1*	nt	18.7	33.8*	10.2	21.8	23.9*
CC(=O)N1CCc2c(sc(NC(=O)Cc3ccc(F)cc3)c2C#N)C1	nt	nt	nt	-1.9	nt	nt	nt
CCCCCCn1c2c(c(=N)c3c1CCC3)CCC2	3.6	0.3	-16.1	23.5*	78.1*	97.6*	26.1*
COc1ccc(CC(=O)NCc2ccccc2)cc1	nt	nt	nt	50.0*	nt	nt	37.1*
COc1ccc(S(=O)(=O)Nc2cc3c(C(C)=O)c(C)oc3c3ccccc23)cc1	10.9	nt	91.7*	83.3*	78.2*	79.4*	55.2*
Cc1ccc(C)c(N=Nc2ccc(O)c3ncccc23)c1	6.1	-0.7	33.2	11.8	3.6	-1.8	nt
COc1cc(OC)cc(C(=O)NCC(=O)OCC(=O)/C=C2/N(C)c3ccccc3C2(C)C)c1	2.1	4.4	12.0	-2.1	4.3	-1.2	nt
SMILES	MT stabilize HCS	b-catenin transl	APP transl inh	IEC-6 tox	BaF3 parental	Ba/F3 V617F tox	IEC-6 cytotox cf
COC(=O)c1ccc(CSc2nnc(Nc3ccc(OC)cc3)s2)o1	2.9	0.9	26.2	3.6	2.8	-1.4	nt
COc1ccc(NC(=O)/C(Cl)=C(/Cl)S(=O)(=O)Cc2ccccc2)cn1	1.7	-2.2	76.9*	30.6*	31.2*	72.8*	47.3*
CCOc1ccc(-c2cc(N3C(=O)Nc4ccccc4N3O)n[nH]2)cc1	1.5	-2.0	24.6	70.2*	77.2*	75.5*	2.2
O=C1OC(/C(=C\Nc2ccc(F)cc2F)[N+](=O)[O-])c2ccccc21 (centres undefined)	5.5	-0.5	5.4	-2.2	3.2	0.8	nt
COc1ccc(C(=O)n2c(-c3ccco3)nc3ccccc32)cc1	23.5*	74.6*	50.1*	47.6*	8.2	10.3	35.8*
CCOc1cccc(-c2nnc3n2N=C(c2cc(OC)ccc2OC)CS3)c1	29.0*	1.5	88.4*	58.3*	80.9*	79.7*	51.6*
O=C(O)c1cccc(-c2ccc3c(c2)OCO3)c1	nt	nt	nt	1.5	nt	nt	nt
CCOc1cc(C#N)c(NC(=O)c2cccnc2)cc1OCC	38.9*	nt	88.9*	81.8*	77.2*	84.5*	56.2*
CS(=O)(=O)N(CC(=O)NC1CCCCC1)c1cccc(Cl)c1	3.6	-2.2	4.0	-3.2	6.6	-3.2	nt
COc1ccccc1C(=O)n1nc(-c2cccnc2)nc1N	3.3	-2.9	4.8	-1.2	-1.1	-1.5	nt
Cc1ccc(-c2ccnc3nc(-n4cccc4)nn23)o1	3.9	-0.2	-12.4	10.0	5.7	1.9	nt
Cc1cc2nc(-c3cccnc3SCC(=O)NC(C)C)[nH]c2cc1C	3.2	-1.5	-62.6	5.7	13.9	6.6	nt
CC1CC(C)CN(C(=O)CCNC(=O)c2ccccc2Cl)C1 (centres undefined)	nt	nt	nt	4.0	nt	nt	nt
CCOc1ccc(C(=O)OCC(=O)N2CCCC2)cc1	nt	nt	nt	-5.1	nt	nt	nt
COc1ccc(C2c3ccc4ccccc4c3Oc3ncn(CCN(C)C)c(=N)c32)cc1 (centres undefined)	nt	nt	nt	11.7	nt	nt	nt
CCOC(=O)c1cc(S(=O)(=O)Nc2ccc(OC)cc2OC)cn1C	nt	nt	nt	7.8	nt	nt	nt
COC(=O)c1cc(C(=O)c2c(C)cc3ccccn23)cc([N+](=O)[O-])c1	nt	nt	nt	44.3*	nt	nt	48.0*
CCCc1cc(=O)n2[nH]cc(-c3ccc(Cl)cc3)c2n1	nt	nt	nt	22.9*	nt	nt	5.5

High-throughput results: PubChem, several laboratories
